{
  "source": "ChEMBL document CHEMBL1123801",
  "about": "“Synthesis and antifungal activity of new 1-vinylimidazoles” (1987)",
  "data": [
    {"tested_on": "Aspergillus fumigatus", "assay": "Minimum inhibitory concentration (MIC) against Aspergillus fumigatus", "assay_type": "functional", "details": "not given", "how_it_was_run": "(§1)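 Broth microdilution in Sabouraud's glucose broth. Final inocula 1×10^5 cells/mL for the yeast (C. albicans) and 1×10^5 conidia/mL for the mold (A. fumigatus) and the dermatophyte (T. asteroides). MIC read as the fungistatic end point. Lowest value of duplicated experiments.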", "units": {"MIC": "µg/mL"}, "values": [
      {"smiles": "CC(C)COc1ccc(Cl)cc1/C(=C\\CN(C)C)n1ccnc1", "MIC": "> 100"},
      {"smiles": "CCC(CC)=C(c1cc(Cl)ccc1OCc1ccc(Cl)cc1)n1cncn1", "MIC": "> 100"},
      {"smiles": "CCC(CC)=C(c1cc(Cl)ccc1OC)n1cncn1", "MIC": 100},
      {"smiles": "CCCCOc1ccccc1C(=C(C)C)n1ccnc1", "MIC": 1.6},
      {"smiles": "C=C(c1cccc(OCc2ccc(Cl)cc2)c1)n1ccnc1", "MIC": 12.5},
      {"smiles": "CC(c1ccc(Cl)cc1)(n1ccnc1)n1ccnc1", "MIC": "> 100"},
      {"smiles": "C=C(c1ccccc1OCCC(C)C)n1ccnc1", "MIC": 0.4},
      {"smiles": "c1ccc(C(n2ccnc2)n2ccnc2)cc1", "MIC": "> 100"},
      {"smiles": "CN(C)C/C=C(\\c1ccccc1OCc1ccc(Cl)cc1)n1ccnc1", "MIC": "> 100"},
      {"smiles": "C=C(c1ccccc1N(Cc1ccc(Cl)cc1)C(=O)C(F)(F)F)n1ccnc1", "MIC": 50},
      {"smiles": "CC(C)COc1ccccc1/C(=C\\CN1CCOCC1)n1ccnc1", "MIC": "> 100"},
      {"smiles": "CC(C)=C(c1ccccc1OCC(C)(C)C)n1ccnc1", "MIC": 6.3},
      {"smiles": "C=C(c1ccc(Cl)cc1)n1ccnc1", "MIC": 100},
      {"smiles": "C/C=C(/c1cc(Cl)ccc1OCCC)n1ccnc1", "MIC": 6.3},
      {"smiles": "CCCOc1ccccc1/C(=C\\CN(C)C)n1ccnc1", "MIC": "> 100"},
      {"smiles": "C=C(c1ccccc1OCC(C)C)n1ccnc1", "MIC": 1.6},
      {"smiles": "CC(C)COc1ccccc1/C(=C\\CN(C)C)n1ccnc1", "MIC": "> 100"},
      {"smiles": "C=C(c1ccccc1SCc1ccc(Cl)cc1)n1ccnc1", "MIC": 0.8},
      {"smiles": "c1ccc(C(c2ccccc2)(n2ccnc2)n2ccnc2)cc1", "MIC": "> 100"},
      {"smiles": "COc1ccc(Cl)cc1/C(=C/c1ccccc1)n1ccnc1", "MIC": 25},
      {"smiles": "C=C(c1ccccc1OCCc1ccccc1)n1ccnc1", "MIC": 0.4}
    ]},
    {"tested_on": "Candida albicans", "assay": "Minimum inhibitory concentration (MIC) against Candida albicans", "assay_type": "functional", "details": "not given", "how_it_was_run": "as §1", "units": {"MIC": "µg/mL"}, "values": [
      {"smiles": "CC(C)COc1ccc(Cl)cc1/C(=C\\CN(C)C)n1ccnc1", "MIC": "> 100"},
      {"smiles": "CCC(CC)=C(c1cc(Cl)ccc1OCc1ccc(Cl)cc1)n1cncn1", "MIC": "> 100"},
      {"smiles": "CCC(CC)=C(c1cc(Cl)ccc1OC)n1cncn1", "MIC": 100},
      {"smiles": "CCCCOc1ccccc1C(=C(C)C)n1ccnc1", "MIC": 50},
      {"smiles": "C=C(c1cccc(OCc2ccc(Cl)cc2)c1)n1ccnc1", "MIC": 50},
      {"smiles": "CC(c1ccc(Cl)cc1)(n1ccnc1)n1ccnc1", "MIC": "> 100"},
      {"smiles": "C=C(c1ccccc1OCCC(C)C)n1ccnc1", "MIC": 25},
      {"smiles": "c1ccc(C(n2ccnc2)n2ccnc2)cc1", "MIC": "> 100"},
      {"smiles": "CN(C)C/C=C(\\c1ccccc1OCc1ccc(Cl)cc1)n1ccnc1", "MIC": "> 100"},
      {"smiles": "CC(C)(n1ccnc1)n1ccnc1", "MIC": "> 100"},
      {"smiles": "C=C(c1ccccc1N(Cc1ccc(Cl)cc1)C(=O)C(F)(F)F)n1ccnc1", "MIC": 1.6},
      {"smiles": "CC(C)COc1ccccc1/C(=C\\CN1CCOCC1)n1ccnc1", "MIC": "> 100"},
      {"smiles": "CC(C)=C(c1ccccc1OCC(C)(C)C)n1ccnc1", "MIC": 25},
      {"smiles": "C=C(c1ccc(Cl)cc1)n1ccnc1", "MIC": 100},
      {"smiles": "C/C=C(/c1cc(Cl)ccc1OCCC)n1ccnc1", "MIC": 25},
      {"smiles": "CCCOc1ccccc1/C(=C\\CN(C)C)n1ccnc1", "MIC": "> 100"},
      {"smiles": "C=C(c1ccccc1OCC(C)C)n1ccnc1", "MIC": 100},
      {"smiles": "CC(C)COc1ccccc1/C(=C\\CN(C)C)n1ccnc1", "MIC": "> 100"},
      {"smiles": "C=C(c1ccccc1SCc1ccc(Cl)cc1)n1ccnc1", "MIC": 50},
      {"smiles": "c1ccc(C(c2ccccc2)(n2ccnc2)n2ccnc2)cc1", "MIC": "> 100"},
      {"smiles": "COc1ccc(Cl)cc1/C(=C/c1ccccc1)n1ccnc1", "MIC": 12.5},
      {"smiles": "C=C(c1ccccc1OCCc1ccccc1)n1ccnc1", "MIC": 12.5}
    ]},
    {"tested_on": "not listed separately", "assay": "(§2) Minimum inhibitory concentration against Trichophyton asteroides", "assay_type": "functional", "details": "Trichophyton benhamiae", "how_it_was_run": "as §1", "units": {"MIC": "µg/mL"}, "values": [
      {"smiles": "CC(c1ccc(Cl)cc1)(n1ccnc1)n1ccnc1", "MIC": "> 100"},
      {"smiles": "c1ccc(C(n2ccnc2)n2ccnc2)cc1", "MIC": "> 100"},
      {"smiles": "CC(C)(n1ccnc1)n1ccnc1", "MIC": "> 100"},
      {"smiles": "C=C(c1ccccc1SCc1ccc(Cl)cc1)n1ccnc1", "MIC": 0.1},
      {"smiles": "c1ccc(C(c2ccccc2)(n2ccnc2)n2ccnc2)cc1", "MIC": 0.8}
    ]},
    {"tested_on": "Trichophyton benhamiae", "assay": "as §2", "assay_type": "functional", "details": "not given", "how_it_was_run": "as §1", "units": {"MIC": "µg/mL"}, "values": [
      {"smiles": "CC(C)COc1ccc(Cl)cc1/C(=C\\CN(C)C)n1ccnc1", "MIC": 0.8},
      {"smiles": "CCC(CC)=C(c1cc(Cl)ccc1OCc1ccc(Cl)cc1)n1cncn1", "MIC": "> 100"},
      {"smiles": "CCC(CC)=C(c1cc(Cl)ccc1OC)n1cncn1", "MIC": 0.8},
      {"smiles": "CCCCOc1ccccc1C(=C(C)C)n1ccnc1", "MIC": 0.1},
      {"smiles": "C=C(c1cccc(OCc2ccc(Cl)cc2)c1)n1ccnc1", "MIC": 1.6},
      {"smiles": "C=C(c1ccccc1OCCC(C)C)n1ccnc1", "MIC": 0.1},
      {"smiles": "CN(C)C/C=C(\\c1ccccc1OCc1ccc(Cl)cc1)n1ccnc1", "MIC": 1.6},
      {"smiles": "C=C(c1ccccc1N(Cc1ccc(Cl)cc1)C(=O)C(F)(F)F)n1ccnc1", "MIC": 1.6},
      {"smiles": "CC(C)COc1ccccc1/C(=C\\CN1CCOCC1)n1ccnc1", "MIC": 6.3},
      {"smiles": "CC(C)=C(c1ccccc1OCC(C)(C)C)n1ccnc1", "MIC": 0.1},
      {"smiles": "C=C(c1ccc(Cl)cc1)n1ccnc1", "MIC": 25},
      {"smiles": "C/C=C(/c1cc(Cl)ccc1OCCC)n1ccnc1", "MIC": 0.1},
      {"smiles": "CCCOc1ccccc1/C(=C\\CN(C)C)n1ccnc1", "MIC": 12.5},
      {"smiles": "C=C(c1ccccc1OCC(C)C)n1ccnc1", "MIC": 0.1},
      {"smiles": "CC(C)COc1ccccc1/C(=C\\CN(C)C)n1ccnc1", "MIC": 6.3},
      {"smiles": "COc1ccc(Cl)cc1/C(=C/c1ccccc1)n1ccnc1", "MIC": 6.2},
      {"smiles": "C=C(c1ccccc1OCCc1ccccc1)n1ccnc1", "MIC": 0.1}
    ]},
    {"tested_on": "Aspergillus fumigatus", "assay": "Minimum inhibitory concentration against Aspergillus fumigatus", "assay_type": "functional", "details": "not given", "how_it_was_run": "as §1", "units": {"MIC": "µg/mL"}, "values": [
      {"smiles": "CC(C)(n1ccnc1)n1ccnc1", "MIC": "> 100"}
    ]},
    {"tested_on": "Candida albicans", "assay": "Inhibition of pseudomycelium formation of Candida albicans.", "assay_type": "functional", "details": "read-out: MEC", "how_it_was_run": "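C. albicans KE-2 (clinical isolate), final inoculum 1×10^6 yeast cells/mL in EMEM with 20% calf serum. Compounds serially diluted by the microtiter dilution system used for MICs. After incubation, wells Giemsa-stained (5% in phosphate buffer) and examined microscopically. MEC (μg/mL) = lowest concentration preventing typical pseudomycelium formation. Lowest value of duplicated experiments.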", "units": {"minimal effective concentration": "µg/mL"}, "values": [
      {"smiles": "CC(C)COc1ccc(Cl)cc1/C(=C\\CN(C)C)n1ccnc1", "minimal effective concentration": 2.5},
      {"smiles": "CCC(CC)=C(c1cc(Cl)ccc1OCc1ccc(Cl)cc1)n1cncn1", "minimal effective concentration": 20},
      {"smiles": "CCC(CC)=C(c1cc(Cl)ccc1OC)n1cncn1", "minimal effective concentration": 1.25},
      {"smiles": "CCCCOc1ccccc1C(=C(C)C)n1ccnc1", "minimal effective concentration": 0.31},
      {"smiles": "C=C(c1cccc(OCc2ccc(Cl)cc2)c1)n1ccnc1", "minimal effective concentration": 5},
      {"smiles": "C=C(c1ccccc1OCCC(C)C)n1ccnc1", "minimal effective concentration": 0.63},
      {"smiles": "CN(C)C/C=C(\\c1ccccc1OCc1ccc(Cl)cc1)n1ccnc1", "minimal effective concentration": 1.25},
      {"smiles": "C=C(c1ccccc1N(Cc1ccc(Cl)cc1)C(=O)C(F)(F)F)n1ccnc1", "minimal effective concentration": 20},
      {"smiles": "CC(C)COc1ccccc1/C(=C\\CN1CCOCC1)n1ccnc1", "minimal effective concentration": 2.5},
      {"smiles": "CC(C)=C(c1ccccc1OCC(C)(C)C)n1ccnc1", "minimal effective concentration": 0.31},
      {"smiles": "C=C(c1ccc(Cl)cc1)n1ccnc1", "minimal effective concentration": "> 20"},
      {"smiles": "C/C=C(/c1cc(Cl)ccc1OCCC)n1ccnc1", "minimal effective concentration": 0.63},
      {"smiles": "CCCOc1ccccc1/C(=C\\CN(C)C)n1ccnc1", "minimal effective concentration": 0.31},
      {"smiles": "C=C(c1ccccc1OCC(C)C)n1ccnc1", "minimal effective concentration": 0.63},
      {"smiles": "CC(C)COc1ccccc1/C(=C\\CN(C)C)n1ccnc1", "minimal effective concentration": 0.16},
      {"smiles": "COc1ccc(Cl)cc1/C(=C/c1ccccc1)n1ccnc1", "minimal effective concentration": "> 20"},
      {"smiles": "C=C(c1ccccc1OCCc1ccccc1)n1ccnc1", "minimal effective concentration": 1.25}
    ]}
  ]
}
